Assay results published in ChEMBL document CHEMBL5608190, “Dehydroabietylamine-substituted trifluorobenzene sulfonamide rhodamine B hybrids as anticancer agents overcoming drug resistance” (Eur J Med Chem, 2024).

What was measured:
A2780 = experiment: Cytotoxicity against human A2780 cells incubated for 72 hrs by SRB assay; assay type: functional, cell-based; settings: A2780, 72 h
Method in brief: (§1)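 Cells plated in 96-well format and left 24 h, then exposed to serial dilutions of compound for 72 h; growth read by sulforhodamine B staining. Media held 10 % fetal bovine serum and 1 % penicillin-streptomycin. IC50 taken from dose-response curves, means of 2 independent experiments.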

[1] = Cytotoxicity against human A2780cis cells incubated for 72 hrs by SRB assay; assay type: functional, cell-based; method in brief: as §1
A549 = experiment: Cytotoxicity against human A549 cells incubated for 72 hrs by SRB assay; assay type: functional, cell-based; settings: A549, 72 h; method in brief: as §1
HT-29 = experiment: Cytotoxicity against human HT-29 cells incubated for 72 hrs by SRB assay; assay type: functional, cell-based; settings: HT-29, 72 h; method in brief: as §1
MCF7 = experiment: Cytotoxicity against human MCF7 cells incubated for 72 hrs by SRB assay; assay type: functional, cell-based; settings: MCF7, 72 h
Method in brief: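 Cells plated in 96-well format and left 24 h, then exposed to serial dilutions of compound for 72 h; growth read by sulforhodamine B staining. Media held 10 % fetal bovine serum and 1 % penicillin-streptomycin.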

[2] = Cytotoxicity against human CCD-18Co cells incubated for 72 hrs by SRB assay; assay type: toxicity, cell-based; method in brief: as §1
[3] = Resistance index, ratio of IC50 for human A2780cis cells to IC50 for human A2780cis cells; assay type: functional; settings: in the assay text read “to IC50 for human A2780 cells” for “to IC50 for human A2780cis cells”
Method in brief: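 Resistance index calculated as the ratio of the 72 h SRB IC50 in A2780cis to that in parental A2780.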

[4] = Selectivity index, ratio of IC50 for human CCD-18Co cells to IC50 for human A2780cis cells
Method in brief: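 Selectivity index calculated as the ratio of the 72 h SRB IC50 in non-malignant CCD18Co fibroblasts to that in A2780cis.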

[5] = Drug accumulation in human HT-29 cells at 500 nM incubated for 30 mins by fluorescence based analysis; assay type: ADME, cell-based; settings: ht-29, 0.5 h, 0.5 µM
Method in brief: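 Live-cell imaging in HT29 cells seeded at 20.000 per well and grown 48 h, then switched to phenol-red-free RPMI 1640. Co-treated with compound at 500 nM, HypoxySense 680 (1:2000, CAIX probe) and Hoechst 33342 nuclear stain. Imaged after 30 min by fluorescence microscopy at Ex/Em 385/425 nm (Hoechst), 555/592 nm (compounds) and 630/681 nm (HypoxySense).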

Drug uptake [5]	Compound	IC50 (A2780) [nM]	IC50 [1] [nM]	IC50 (A549) [nM]	IC50 (HT-29) [nM]	IC50 (MCF7) [nM]	IC50 at 72 h [2] [nM]	Ratio IC50 [3]	Ratio IC50 [4]
Active	CCN(CC)c1ccc2c(-c3ccccc3C(=O)N3CCN(C(=O)c4ccc(CCSc5c(F)c(F)c(S(N)(=O)=O)c(NC6CCCCCCCCCCC6)c5F)cc4)CC3)c3ccc(=[N+](CC)CC)cc-3oc2c1.[Cl-]	240	450	590	320	260	550	1.87	1.22
Active	CCN(CC)c1ccc2c(-c3ccccc3C(=O)N3CCN(C(=O)c4ccc(CCSc5c(F)c(F)c(S(N)(=O)=O)c(NC[C@]6(C)CCC[C@]7(C)c8ccc(C(C)C)cc8CC[C@@H]67)c5F)cc4)CC3)c3ccc(=[N+](CC)CC)cc-3oc2c1.[Cl-]	380	460	710	530	410	1020	1.21	2.22
	COc1cccc2c1C(=O)c1c(O)c3c(c(O)c1C2=O)C[C@@](O)(C(=O)CO)C[C@@H]3O[C@H]1C[C@H](N)[C@H](O)[C@H](C)O1 [DOXORUBICIN]		99	23	86		269		
